Results published in ChEMBL document CHEMBL1146851, “Discovery of 2-pyrimidyl-5-amidothiophenes as potent inhibitors for AKT: synthesis and SAR studies” (Bioorg Med Chem Lett, 2006).
Calls of active or inactive are those of the source. The calls are words filed in the database; no cut-off is given here.

Legend:
[1] = target: T1, RAC-gamma serine/threonine-protein kinase (Homo sapiens, UniProt Q9Y243); experiment: Inhibition of AKT3 in presence of 0.2 uM ATP
How it was run: (§1)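 Biochemical kinase IC50s, each run with ATP at or below its Km.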

[2] = target: RAC-alpha serine/threonine-protein kinase (Homo sapiens, UniProt P31749); experiment: Inhibition of AKT1; how it was run: as §1
Sequence of RAC-alpha serine/threonine-protein kinase (P31749 whole entry): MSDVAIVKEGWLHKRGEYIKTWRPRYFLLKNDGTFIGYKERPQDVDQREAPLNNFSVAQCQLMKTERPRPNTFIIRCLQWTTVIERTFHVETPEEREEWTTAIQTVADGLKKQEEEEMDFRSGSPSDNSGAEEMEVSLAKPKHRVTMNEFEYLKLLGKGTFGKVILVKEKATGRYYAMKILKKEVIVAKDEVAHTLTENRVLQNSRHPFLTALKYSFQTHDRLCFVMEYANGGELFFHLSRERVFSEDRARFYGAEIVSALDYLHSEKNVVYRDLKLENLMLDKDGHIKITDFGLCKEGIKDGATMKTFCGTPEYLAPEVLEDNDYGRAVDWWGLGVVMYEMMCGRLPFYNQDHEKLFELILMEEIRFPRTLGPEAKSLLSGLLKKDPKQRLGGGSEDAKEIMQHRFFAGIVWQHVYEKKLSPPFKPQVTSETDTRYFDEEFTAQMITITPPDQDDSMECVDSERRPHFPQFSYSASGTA

[3] = target: T1, RAC-gamma serine/threonine-protein kinase; experiment: Inhibition of AKT3
How it was run: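 Kinase IC50 determined in a biochemical kinase assay with ATP at or below its Km.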

[4] = target: T2, cAMP-dependent protein kinase (PKA) (Homo sapiens, UniProt P22694+P17612+P22612); experiment: Inhibition of PKA; format: protein assay; how it was run: as §1
[5] = target: Mast/stem cell growth factor receptor Kit (Homo sapiens, UniProt P10721); experiment: Inhibition of Kit
[6] = target: Hepatocyte growth factor receptor (Homo sapiens, UniProt P08581); experiment: Inhibition of Met; how it was run: as §1
Sequence of Hepatocyte growth factor receptor (P08581 whole entry): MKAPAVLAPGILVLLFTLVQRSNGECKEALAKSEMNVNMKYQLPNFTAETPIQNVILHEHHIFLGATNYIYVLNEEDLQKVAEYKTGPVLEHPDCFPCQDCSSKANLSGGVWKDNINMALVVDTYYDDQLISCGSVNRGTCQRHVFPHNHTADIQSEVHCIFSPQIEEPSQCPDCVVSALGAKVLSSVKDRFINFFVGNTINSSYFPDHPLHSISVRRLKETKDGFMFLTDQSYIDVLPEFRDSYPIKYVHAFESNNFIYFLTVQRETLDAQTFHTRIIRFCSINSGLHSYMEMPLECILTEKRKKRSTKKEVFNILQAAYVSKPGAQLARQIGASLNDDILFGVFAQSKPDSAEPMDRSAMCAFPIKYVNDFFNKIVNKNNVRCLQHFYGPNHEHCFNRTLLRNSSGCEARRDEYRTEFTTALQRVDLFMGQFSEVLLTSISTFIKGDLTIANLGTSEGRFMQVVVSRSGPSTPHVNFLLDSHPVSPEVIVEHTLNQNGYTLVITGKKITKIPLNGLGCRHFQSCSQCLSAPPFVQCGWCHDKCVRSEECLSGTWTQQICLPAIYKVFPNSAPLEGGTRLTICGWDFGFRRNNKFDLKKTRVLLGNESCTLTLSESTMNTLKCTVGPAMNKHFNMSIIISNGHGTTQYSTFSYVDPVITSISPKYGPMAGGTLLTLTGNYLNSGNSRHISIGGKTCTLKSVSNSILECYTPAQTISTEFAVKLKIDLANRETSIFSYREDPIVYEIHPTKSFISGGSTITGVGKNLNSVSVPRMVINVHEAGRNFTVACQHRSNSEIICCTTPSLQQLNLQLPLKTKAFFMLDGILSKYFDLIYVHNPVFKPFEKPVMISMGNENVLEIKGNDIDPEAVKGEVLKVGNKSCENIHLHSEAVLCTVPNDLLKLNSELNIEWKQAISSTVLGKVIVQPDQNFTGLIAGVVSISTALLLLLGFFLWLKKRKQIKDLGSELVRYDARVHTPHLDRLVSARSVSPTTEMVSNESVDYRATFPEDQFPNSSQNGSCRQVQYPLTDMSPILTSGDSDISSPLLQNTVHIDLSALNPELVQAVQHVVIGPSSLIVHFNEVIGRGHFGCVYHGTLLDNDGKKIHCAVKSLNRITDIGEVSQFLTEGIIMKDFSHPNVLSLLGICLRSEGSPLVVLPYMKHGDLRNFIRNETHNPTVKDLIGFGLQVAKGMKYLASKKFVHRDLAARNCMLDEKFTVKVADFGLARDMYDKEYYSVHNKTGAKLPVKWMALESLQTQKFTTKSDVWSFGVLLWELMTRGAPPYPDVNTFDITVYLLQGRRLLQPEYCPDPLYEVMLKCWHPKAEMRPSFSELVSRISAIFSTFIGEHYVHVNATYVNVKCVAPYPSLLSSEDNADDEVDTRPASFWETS

[7] = target: Protein kinase C alpha type (Homo sapiens, UniProt P17252); experiment: Inhibition of PKCa
[8] = target: Calcium/calmodulin-dependent protein kinase type II subunit alpha (Homo sapiens, UniProt Q9UQM7); experiment: Inhibition of CamK2alpha
Sequence of Calcium/calmodulin-dependent protein kinase type II subunit alpha (Q9UQM7 whole entry): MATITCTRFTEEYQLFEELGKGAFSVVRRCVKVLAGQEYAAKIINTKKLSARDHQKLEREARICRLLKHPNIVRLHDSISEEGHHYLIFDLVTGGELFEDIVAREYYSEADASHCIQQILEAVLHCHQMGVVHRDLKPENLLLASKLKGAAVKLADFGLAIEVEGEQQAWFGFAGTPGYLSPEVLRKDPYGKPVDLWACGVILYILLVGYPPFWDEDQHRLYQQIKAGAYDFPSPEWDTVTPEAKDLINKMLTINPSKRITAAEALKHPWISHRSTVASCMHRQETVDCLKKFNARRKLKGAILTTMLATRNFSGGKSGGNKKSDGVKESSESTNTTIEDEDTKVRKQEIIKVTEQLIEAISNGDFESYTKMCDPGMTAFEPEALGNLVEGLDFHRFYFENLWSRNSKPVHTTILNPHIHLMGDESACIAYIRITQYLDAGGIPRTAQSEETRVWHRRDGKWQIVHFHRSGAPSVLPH
How it was run: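 IC50 from an in vitro kinase assay with ATP at or below its Km.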

[9] = target: Mitogen-activated protein kinase 3 (Homo sapiens, UniProt P27361); experiment: Inhibition of ERK1; how it was run: as §1
Sequence of Mitogen-activated protein kinase 3 (P27361 whole entry): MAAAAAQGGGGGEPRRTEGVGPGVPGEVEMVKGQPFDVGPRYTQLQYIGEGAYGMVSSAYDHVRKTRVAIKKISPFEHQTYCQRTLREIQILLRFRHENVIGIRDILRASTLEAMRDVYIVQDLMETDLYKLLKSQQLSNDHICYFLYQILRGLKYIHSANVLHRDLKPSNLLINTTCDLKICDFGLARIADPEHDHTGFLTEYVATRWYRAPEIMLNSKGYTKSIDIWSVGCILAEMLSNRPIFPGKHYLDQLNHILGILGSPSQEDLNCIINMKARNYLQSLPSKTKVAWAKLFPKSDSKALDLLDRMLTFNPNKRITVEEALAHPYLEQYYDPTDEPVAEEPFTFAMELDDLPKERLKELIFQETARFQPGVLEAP

[10] = target: RAF proto-oncogene serine/threonine-protein kinase (Homo sapiens, UniProt P04049); experiment: Inhibition of RAF1; how it was run: as §1
Sequence of RAF proto-oncogene serine/threonine-protein kinase (P04049 whole entry): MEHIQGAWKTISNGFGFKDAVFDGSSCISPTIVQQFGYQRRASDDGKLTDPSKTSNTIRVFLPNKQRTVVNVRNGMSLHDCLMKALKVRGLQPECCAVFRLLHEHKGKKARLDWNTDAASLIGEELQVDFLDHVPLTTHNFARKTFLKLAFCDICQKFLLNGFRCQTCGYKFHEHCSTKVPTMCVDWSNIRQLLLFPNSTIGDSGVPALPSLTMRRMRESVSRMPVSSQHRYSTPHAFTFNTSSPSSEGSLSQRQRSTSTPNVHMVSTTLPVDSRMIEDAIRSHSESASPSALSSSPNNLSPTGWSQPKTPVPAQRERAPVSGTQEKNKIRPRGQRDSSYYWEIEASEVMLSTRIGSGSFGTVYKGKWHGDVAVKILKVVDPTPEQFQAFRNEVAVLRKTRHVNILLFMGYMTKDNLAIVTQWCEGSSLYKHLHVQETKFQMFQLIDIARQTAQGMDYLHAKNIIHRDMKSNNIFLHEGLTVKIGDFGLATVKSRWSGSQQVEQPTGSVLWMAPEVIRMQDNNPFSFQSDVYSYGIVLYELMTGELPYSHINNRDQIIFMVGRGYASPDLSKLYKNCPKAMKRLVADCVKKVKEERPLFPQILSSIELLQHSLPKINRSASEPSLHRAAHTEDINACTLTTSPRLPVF

DOV13 = experiment: Antiproliferative activity against human DOV13 cell line; format: functional, cell-based
[11] = target: T3, Serine/threonine-protein kinase AKT (Homo sapiens, UniProt P31751+Q9Y243+P31749); experiment: Activity against AKT-mediated GSK3 S9P phosphorylation in human DOV13 cell line; format: functional, cell-based
[12] = target: T3, Serine/threonine-protein kinase AKT; experiment: Activity against AKT-mediated PRAS40 T246P phosphorylation in human DOV13 cell line; format: functional, cell-based
[13] = target: T2, cAMP-dependent protein kinase (PKA); experiment: Inhibitory activity against PKA in human UACC903 cell line at 10 nM; format: functional, cell-based; details: UACC-903
How it was run: (§2)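 UACC903 melanoma cells were pre-incubated with the test compound at various concentrations for 45 min, then stimulated with 7 μM forskolin for 15 min before lysis. Lysates were Western blotted for phospho-VASP as the PKA read-out, with phospho-MDM2 as the AKT read-out.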

[14] = target: T2, cAMP-dependent protein kinase (PKA); experiment: Inhibitory activity against PKA in human UACC903 cell line at 33 nM; format: functional, cell-based; details: UACC-903; how it was run: as §2
[15] = target: T3, Serine/threonine-protein kinase AKT; experiment: Activity against AKT-mediated S6RP S235/236P phosphorylation in human DOV13 cell line; format: functional, cell-based

T1 sequence (Q9Y243 whole entry): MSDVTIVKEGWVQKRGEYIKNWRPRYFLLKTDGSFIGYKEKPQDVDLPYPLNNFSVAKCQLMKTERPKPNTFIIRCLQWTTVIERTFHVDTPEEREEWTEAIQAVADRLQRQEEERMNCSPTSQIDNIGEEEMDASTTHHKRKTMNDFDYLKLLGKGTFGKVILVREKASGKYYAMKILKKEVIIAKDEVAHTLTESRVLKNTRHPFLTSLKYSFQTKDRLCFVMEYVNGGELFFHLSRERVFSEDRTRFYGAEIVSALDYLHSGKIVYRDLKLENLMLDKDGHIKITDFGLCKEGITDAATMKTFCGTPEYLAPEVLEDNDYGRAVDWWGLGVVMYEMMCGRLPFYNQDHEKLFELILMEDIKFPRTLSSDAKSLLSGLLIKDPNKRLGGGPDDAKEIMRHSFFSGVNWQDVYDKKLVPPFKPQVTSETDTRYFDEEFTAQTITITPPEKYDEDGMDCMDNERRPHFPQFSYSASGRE

| Structure (SMILES) | IC50 [1] [nM] | further results |
| --- | --- | --- |
| CNc1nccc(-c2ccc(C(=O)NCc3ccc(F)cc3)s2)n1 | 4700 | – |
| CCNc1nccc(-c2ccc(C(=O)NCCc3ccc(Cl)cc3Cl)s2)n1 | 1500 | – |
| CNc1nccc(-c2ccc(C(=O)NC[C@@H](N)c3ccccc3)s2)n1 | 2800 | – |
| CN(C)c1nccc(-c2ccc(C(=O)NCCc3ccc(Cl)cc3Cl)s2)n1 | > 25000 | – |
| CNc1nccc(-c2ccc(C(=O)N[C@H](CCN)Cc3ccc(Cl)cc3Cl)s2)n1 | 27 | – |
| CNc1nccc(-c2ccc(C(=O)Nc3ccc(F)cc3)s2)n1 | > 25000 | – |
| CNc1nccc(-c2ccc(S(=O)(=O)NCCc3ccc(Cl)cc3Cl)s2)n1 | > 25000 | – |
| CNc1nccc(-c2ccc(C(=O)N[C@@H](Cc3ccc(Cl)cc3Cl)C(=O)OC)s2)n1 | 2400 | – |
| CNc1nccc(-c2ccc(C(=O)NCCc3ccc(Cl)cc3)s2)n1 | 1100 | – |
| CNc1nccc(-c2ccc(C(=O)NCCc3ccc(C)cc3)s2)n1 | > 25000 | – |
| CNc1nccc(-c2ccc(C(=O)N[C@@H](Cc3ccc(Cl)cc3Cl)CN(C)C)s2)n1 | 11 | – |
| CNc1nccc(-c2ccc(C(=O)NCCc3ccncc3)s2)n1 | > 25000 | – |
| CNc1nccc(-c2ccc(C(=O)NCCc3ccccc3)s2)n1 | 5000 | – |
| Nc1nccc(-c2ccc(C(=O)NCCc3ccc(Cl)cc3Cl)s2)n1 | 610 | – |
| CCCNc1nccc(-c2ccc(C(=O)NCCc3ccc(Cl)cc3Cl)s2)n1 | > 25000 | – |
| CNc1nccc(-c2ccc(C(=O)NCCc3ccccc3Cl)s2)n1 | 2900 | – |
| CNc1nccc(-c2ccc(C(=O)NCCc3ccc(Cl)cc3Cl)s2)n1 | 990 | – |
| CNc1nccc(-c2ccc(CNCCc3ccc(Cl)cc3Cl)s2)n1 | 5200 | – |
| CNc1nccc(-c2ccc(NC(=O)OCc3ccc(F)cc3)s2)n1 | 7400 | – |

| Structure (SMILES) | IC50 [1] [nM] | further results |
| --- | --- | --- |
| CNc1nccc(-c2ccc(C(=O)NCCc3ccc(S(N)(=O)=O)cc3)s2)n1 | 19000 | – |
| CNc1nccc(-c2ccc(C(=O)NCCc3ccc(F)cc3)s2)n1 | 3000 | – |
| CNc1nccc(-c2ccc(C(=O)N[C@H](CO)Cc3ccc(Cl)cc3Cl)s2)n1 | 280 | – |
| CNc1nccc(-c2ccc(C(=O)NCCN(C)C)s2)n1 | 7000 | – |
| CNc1nccc(-c2ccc(C(=O)N[C@@H](CN)Cc3ccc(Cl)cc3Cl)s2)n1 | 240 | – |
| CNc1nccc(-c2ccc(C(=O)NCCN)s2)n1 | 1300 | – |
| CNc1nccc(-c2ccc(NC(=O)NCc3ccc(Cl)cc3Cl)s2)n1 | 2100 | – |
| CNc1nccc(-c2ccc(C(=O)NCCCc3ccc(F)cc3)s2)n1 | 18000 | – |
| CNc1nccc(-c2ccc(C(=O)NCCc3ccc(Br)cc3)s2)n1 | 2600 | – |
| CCC(CNC(=O)c1ccc(-c2ccnc(NC)n2)s1)c1ccc(Cl)cc1Cl (stereo unspecified) | 1000 | – |
| CNc1nccc(-c2ccc(C(=O)N[C@H](CN)Cc3ccc(Cl)cc3Cl)s2)n1 | – | IC50 [2]: 6 nM; IC50 [3]: 3 nM; IC50 [4]: 0.1 nM; IC50 [5]: 110 nM; IC50 [6]: 1100 nM; IC50 [7]: 66 nM; IC50 [8]: 8000 nM; IC50 [9]: 400 nM; IC50 [10]: > 10000 nM; EC50 (DOV13): 1000 nM; EC50 [11]: 320 nM; EC50 [12]: 160 nM; Activity [13]: Active; Activity [14]: Active; EC50 [15]: 370 nM |
| CNc1nccc(-c2ccc(C(=O)N[C@H](C)Cc3ccc(Cl)cc3Cl)s2)n1 | 820 | – |
| CNc1nccc(-c2ccc(C(=O)NCCc3cccc(Cl)c3)s2)n1 | 5400 | – |
| CNc1nccc(-c2ccc(C(=O)NCC(C)c3ccc(Cl)cc3Cl)s2)n1 (stereo unspecified) | 660 | – |
| CNc1nccc(-c2ccc(NC(=O)CCc3ccc(F)cc3)s2)n1 | 2300 | – |
| CNc1nccc(-c2ccc(C(=O)NC(CN)Cc3ccc(Cl)cc3Cl)s2)n1 (stereo unspecified) | 4.8 | – |
| CNc1nccc(-c2ccc(C(=O)NCCc3ccc(OC)cc3)s2)n1 | > 25000 | – |
| CNc1nccc(-c2ccc(C(=O)NCC(c3ccccc3)c3ccccc3)s2)n1 | > 25000 | – |
